From ChEMBL document CHEMBL4229456, “Salicylic Acid Derivatives Inhibit Oxalate Production in Mouse Hepatocytes with Primary Hyperoxaluria Type 1” (J Med Chem, 2018)
The source made the active and inactive calls. The rule behind the calls is not given here.

Experiments:
[1] = biological target: T1, 2-Hydroxyacid oxidase 1 (Mus musculus) (UniProt Q9WU19); experiment: Inhibition of glycolate oxidase in C57BL/6 Agxt1-/- mouse hepatocytes using glycolate as substrate assessed as relative oxalate level at 10 uM after 24 hrs; type: cell-based
T1 sequence (whole entry): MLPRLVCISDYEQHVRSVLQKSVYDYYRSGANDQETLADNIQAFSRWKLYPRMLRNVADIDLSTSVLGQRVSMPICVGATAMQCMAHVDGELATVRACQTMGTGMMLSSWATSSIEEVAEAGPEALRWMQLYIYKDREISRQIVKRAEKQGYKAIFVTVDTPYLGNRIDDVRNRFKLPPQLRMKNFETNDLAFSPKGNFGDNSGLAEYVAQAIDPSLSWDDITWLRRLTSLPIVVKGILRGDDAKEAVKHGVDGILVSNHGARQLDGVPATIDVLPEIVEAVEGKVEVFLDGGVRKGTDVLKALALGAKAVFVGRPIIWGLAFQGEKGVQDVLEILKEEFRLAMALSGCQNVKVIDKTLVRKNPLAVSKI
Outline: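 Primary Agxt1-/- mouse hepatocytes in 6-well plates, serum-free Williams E with 5 mM glycolate, treated with 10 µM compound. Excreted oxalate measured 24 h later by oxalate oxidase–HRP colorimetric kit (595 nm) and expressed relative to untreated control. Mean ± SD, n = 3, one-way ANOVA.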

2-Hydroxyacid oxidase 1 [2] = biological target: T2, 2-Hydroxyacid oxidase 1 (Mus musculus, UniProt Q9WU19); experiment: Inhibition of glycolate oxidase in C57BL/6 Agxt1-/- mouse hepatocytes using glycolate as substrate assessed as reduction in oxalate production after 24 hrs; type: cell-based
T2 sequence (Q9WU19 whole entry): T1 sequence (whole entry)
Outline: (§1)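 Agxt1-/- hepatocytes from male C57BL/6 mice, 3.0x10^5 cells/well, in Williams E with 5% FBS and insulin/hydrocortisone. After 5 h, switched to serum-free medium and treated across a dose range with 5 mM glycolate. Medium harvested at 24, 48 and 72 h; oxalate measured by oxalate oxidase/HRP kit (MBTH/DMAB dye, 595 nm). EC50 from nonlinear regression of log concentration.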

2-Hydroxyacid oxidase 1 [3] = biological target: T2, 2-Hydroxyacid oxidase 1; experiment: Inhibition of glycolate oxidase in C57BL/6 Agxt1-/- mouse hepatocytes using glycolate as substrate assessed as reduction in oxalate production after 48 hrs; type: cell-based; outline: as §1
2-Hydroxyacid oxidase 1 [4] = biological target: T2, 2-Hydroxyacid oxidase 1; experiment: Inhibition of glycolate oxidase in C57BL/6 Agxt1-/- mouse hepatocytes using glycolate as substrate assessed as reduction in oxalate production after 72 hrs; type: cell-based; outline: as §1
[5] = biological target: T1, 2-Hydroxyacid oxidase 1 (Mus musculus); experiment: Inhibition of glycolate oxidase in C57BL/6 Agxt1-/- mouse hepatocytes using glycolate as substrate assessed as reduction in oxalate production at 2.5 uM after 24 hrs post treatment relative to control; type: cell-based
Outline: (§2)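 Agxt1-/- primary hepatocytes (3.0x10^5 cells/well), serum-free Williams E with 5 mM glycolate, treated at the stated concentrations. Medium oxalate quantified at the stated time by oxalate oxidase kit (H2O2/HRP, MBTH and DMAB, 595 nm) and expressed relative to control.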

[6] = biological target: T1, 2-Hydroxyacid oxidase 1 (Mus musculus); experiment: Inhibition of glycolate oxidase in C57BL/6 Agxt1-/- mouse hepatocytes using glycolate as substrate assessed as reduction in oxalate production at 5 uM after 72 hrs post treatment; type: cell-based; outline: as §2
Hepatocyte [7] = experiment: Cytotoxicity against C57BL/6 Agxt1-/- mouse hepatocytes at 80 uM after 24 to 48 hrs by Celltiter reagent based assay; type: cell-based
Outline: (§3)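 Agxt1-/- hepatocytes (male C57BL/6, collagenase perfusion) seeded at 1.0x10^4 cells/well in 96-well plates and given the same compound concentrations as the 6-well oxalate cultures. At each time point, CellTiter 96 AQueous One reagent was added and incubated 2 h at 37°C, 5% CO2, with absorbance read at 493 nm.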

[8] = biological target: T1, 2-Hydroxyacid oxidase 1 (Mus musculus); experiment: Potency index, ratio of EC50 for CCPST to EC50 for test compound for inhibition of glycolate oxidase in C57BL/6 Agxt1-/- mouse hepatocytes using glycolate as substrate assessed as reduction in oxalate production after 24 to 72 hrs; type: cell-based
Armoracia rusticana = experiment: Inhibition of horseradish peroxidase at 20 uM after 1 min by sulfonated-DCIP dye based assay
Outline: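 HRP counter-screen without mGO or glycolate: H2O2 (10 µL of 1:10 000) with HRP, sulfonated DCIP and 4-aminoantipyrine under mGO assay conditions, compound added from 1 mM DMSO stock. Absorbance read at 515 nm after 1 min, compared with an H2O2 standard curve. Run in duplicate.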

[9] = Half life in mouse liver microsomes at 2 uM in presence of NADPH by LC-HRMS method; type: ADME, microsome
[10] = Drug metabolism in mouse liver microsomes assessed as metabolite formation at 2 uM in presence of NADPH after 60 mins by LC-HRMS method; type: ADME, microsome; settings: 1 h
[11] = Activity against horseradish peroxidase by oxalate detection based assay
[12] = biological target: T1, 2-Hydroxyacid oxidase 1 (Mus musculus); experiment: Inhibition of mouse recombinant glycolate oxidase expressed in Escherichia coli at 25 uM using glycolate as substrate after 1 min by sulfonated DCIP dye-based assay relative to control
2-Hydroxyacid oxidase 1 [13] = biological target: T2, 2-Hydroxyacid oxidase 1; experiment: Inhibition of mouse recombinant glycolate oxidase expressed in Escherichia coli using glycolate as substrate by sulfonated DCIP dye-based assay
Outline: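 Purified recombinant mGO (10 µL at 0.1 µg/µL) with saturating glycolate (22.2 mM) in 50 mM potassium phosphate pH 7. Compound at 0.2 µM–0.2 mM; H2O2 detected by HRP-coupled sulfonated DCIP/4-aminoantipyrine dye at 515 nm. IC50 from nonlinear dose-response fitting.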

2-Hydroxyacid oxidase 1 [14] = biological target: T2, 2-Hydroxyacid oxidase 1; experiment: Inhibition of mouse recombinant glycolate oxidase expressed in Escherichia coli using glycolate as substrate by Dixon plot and Cornish-Bowden plot analysis
Outline: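 Recombinant mGO held at constant enzyme concentration and tested with increasing inhibitor at several glycolate concentrations in the HRP/DCIP 515 nm assay. Inhibition type read from Cornish-Bowden and Dixon plots; Ki taken as the intersection of the lines.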

[15] = biological target: T1, 2-Hydroxyacid oxidase 1 (Mus musculus); experiment: Inhibition of glycolate oxidase in C57BL/6 Agxt1-/- mouse hepatocytes using glycolate as substrate assessed as reduction in oxalate production at 12.5 uM after 24 hrs post treatment relative to control; type: cell-based; outline: as §2
[16] = biological target: T1, 2-Hydroxyacid oxidase 1 (Mus musculus); experiment: Inhibition of glycolate oxidase in C57BL/6 Agxt1-/- mouse hepatocytes using glycolate as substrate assessed as reduction in oxalate production at 6.25 uM after 24 hrs post treatment relative to control; type: cell-based; outline: as §2
[17] = biological target: T1, 2-Hydroxyacid oxidase 1 (Mus musculus); experiment: Inhibition of glycolate oxidase in C57BL/6 Agxt1-/- mouse hepatocytes using glycolate as substrate assessed as reduction in oxalate production at 12.5 uM after 48 hrs post treatment relative to control; type: cell-based; outline: as §2
Hepatocyte [18] = experiment: Cytotoxicity against C57BL/6 Agxt1-/- mouse hepatocytes after 24 to 48 hrs by Celltiter reagent based assay; type: cell-based; outline: as §3
[19] = biological target: T1, 2-Hydroxyacid oxidase 1 (Mus musculus); experiment: Potency index, ratio of EC50 for CCPST to EC50 for test compound for inhibition of glycolate oxidase in C57BL/6 Agxt1-/- mouse hepatocytes using glycolate as substrate assessed as reduction in oxalate production after 24 hrs; type: cell-based

fold change (FC) [1] | EC50 (2-Hydroxyacid oxidase 1 [2]) [µM] | EC50 (2-Hydroxyacid oxidase 1 [3]) [µM] | EC50 (2-Hydroxyacid oxidase 1 [4]) [µM] | inhibition [5] [%] | inhibition [6] | Ratio EC50 [8] | inhibition (Armoracia rusticana) [%] | half-life at 2 µM [9] [min] | Drug metabolism [10] | EC50 [11] [µM] | inhibition [12] [%] | IC50 (2-Hydroxyacid oxidase 1 [13]) [µM] | Ki (2-Hydroxyacid oxidase 1 [14]) [µM] | inhibition [15] [%] | inhibition [16] [%] | inhibition [17] [%] | Ratio EC50 [19] | SMILES | Activity (Hepatocyte [7]) | Activity (Hepatocyte [18])
0 | 3.59 | 7.88 | 9.2 | 26.5 | Active | 7 | 12.6 | 61.9 | Metabolite_Notdetected | 18 | – | – | – | – | – | – | – | O=C(O)c1cc(-c2ccco2)ccc1O | Toxic | –
0 | 3.45 | 8.36 | 11.2 | – | – | 7 | – | 13.3 | – | – | 42.7 | 38.2 | 47.2 | 106 | 67.3 | 62.3 | 5 | O=Cc1ccc(-c2ccc(O)c(C(=O)O)c2)o1 | – | Non-Toxic
